In ChEMBL document CHEMBL4622983, “Structure-Activity Relationship Studies of α-Ketoamides as Inhibitors of the Phospholipase A and Acyltransferase Enzyme Family” (J Med Chem, 2020):

Legend:
Type in all cases: cell-free, HEK-293T
[1] = biological target: T1, Phospholipase A and acyltransferase 2 (Homo sapiens, UniProt Q9NWW9); experiment: Inhibition of full-length C-terminal FLAG-tagged human PLAAT2 expressed in HEK293T cell lysate preincubated for 30 mins followed by MB064 addition and measured after 20 mins by SDS-PAGE based ABPP analysis
T1 sequence (Q9NWW9 whole entry): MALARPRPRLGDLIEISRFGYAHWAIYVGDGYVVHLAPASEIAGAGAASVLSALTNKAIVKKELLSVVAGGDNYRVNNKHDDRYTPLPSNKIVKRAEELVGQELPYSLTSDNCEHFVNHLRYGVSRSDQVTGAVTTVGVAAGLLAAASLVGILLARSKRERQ
Outline: (§1)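 Dose–response competitive ABPP on cytosol only, from HEK293T overexpressing FLAG-tagged PLAAT. Inhibitor 30 min rt, then MB064 20 min rt. PLAAT2 0.25 μg/μL with 250 nM probe; PLAAT3 0.5 μg/μL with 250 nM; PLAAT4 and PLAAT5 1 μg/μL with 500 nM. Fluorescence normalized to Coomassie. IC50 from curves, reported as pIC50 ± SEM, n = 3.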

[2] = biological target: T2, Phospholipase A and acyltransferase 3 (Homo sapiens, UniProt P53816); experiment: Inhibition of full-length C-terminal FLAG-tagged human PLAAT3 expressed in HEK293T cell lysate preincubated for 30 mins followed by MB064 addition and measured after 20 mins by SDS-PAGE based ABPP analysis; outline: as §1
T2 sequence (P53816 whole entry): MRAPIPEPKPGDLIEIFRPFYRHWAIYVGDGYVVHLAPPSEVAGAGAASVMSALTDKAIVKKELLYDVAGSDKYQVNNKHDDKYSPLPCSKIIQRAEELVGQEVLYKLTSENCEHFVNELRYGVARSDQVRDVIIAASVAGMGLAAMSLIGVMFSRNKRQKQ

[3] = biological target: T3, Phospholipase A and acyltransferase 4 (Homo sapiens, UniProt Q9UL19); experiment: Inhibition of full-length C-terminal FLAG-tagged human PLAAT4 expressed in HEK293T cell lysate preincubated for 30 mins followed by MB064 addition and measured after 20 mins by SDS-PAGE based ABPP analysis; outline: as §1
T3 sequence (Q9UL19 whole entry): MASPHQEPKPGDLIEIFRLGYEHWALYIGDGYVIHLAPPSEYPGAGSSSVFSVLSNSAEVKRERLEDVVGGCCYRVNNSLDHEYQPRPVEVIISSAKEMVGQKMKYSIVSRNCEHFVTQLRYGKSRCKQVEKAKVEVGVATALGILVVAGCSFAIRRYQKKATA

[4] = biological target: T4, Phospholipase A and acyltransferase 5 (Homo sapiens, UniProt Q96KN8); experiment: Inhibition of full-length C-terminal FLAG-tagged human PLAAT5 expressed in HEK293T cell lysate preincubated for 30 mins followed by MB064 addition and measured after 20 mins by SDS-PAGE based ABPP analysis; outline: as §1
T4 sequence (Q96KN8 whole entry): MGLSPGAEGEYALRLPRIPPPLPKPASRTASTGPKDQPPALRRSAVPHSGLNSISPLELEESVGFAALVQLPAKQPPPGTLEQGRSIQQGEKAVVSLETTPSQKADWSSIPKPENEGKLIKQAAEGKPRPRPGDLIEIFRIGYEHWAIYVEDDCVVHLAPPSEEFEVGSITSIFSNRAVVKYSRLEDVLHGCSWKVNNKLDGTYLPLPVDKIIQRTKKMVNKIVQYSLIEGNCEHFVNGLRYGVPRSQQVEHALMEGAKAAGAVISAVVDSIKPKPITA

An IC50 [1] of 1580 nM, an IC50 [2] of 794 nM and an IC50 [3] of 1580 nM were found for `COc1ccc(CCNC(=O)C(=O)CCCc2ccccc2)cc1` in this work. For the same compound, the IC50 [4] was 79.4 nM.

`O=C(CCc1ccc(Cl)cc1)C(=O)N1CCOCC1` was tested, and the IC50 [1] was > 10000 nM, the IC50 [2] was > 10000 nM and the IC50 [3] was > 10000 nM. The IC50 [4] was > 10000 nM.

With `CCOC(=O)C(F)(F)C(O)CCc1ccccc1` (configuration not stated) the IC50 [1] was > 10000 nM, the IC50 [2] was > 10000 nM and the IC50 [3] was > 10000 nM. The IC50 [4] was > 10000 nM.

A pIC50 ([2]; hek-293t) of 7, an IC50 [3] of 631 nM and an IC50 [4] of 31.6 nM were found for `O=C(CCCc1ccccc1)C(=O)NCCc1ccc(Oc2ccc(C(F)(F)F)cn2)cc1` in this work.

An IC50 [1] of 2000 nM, an IC50 [2] of 126 nM and an IC50 [3] of 1260 nM were found for `Cc1ccc(CCNC(=O)C(=O)CCCc2ccccc2)cc1` in this work. For the same compound, the IC50 [4] was 39.8 nM.

An IC50 [1] of 2000 nM, an IC50 [2] of 2000 nM and an IC50 [3] of 1260 nM were found for `O=C(CCCc1ccccc1)C(=O)NCCc1ccc(Oc2ncccn2)cc1` in this work. It also gave an IC50 [4] of 251 nM.

An IC50 [1] of 5010 nM, an IC50 [2] of 1000 nM and an IC50 [3] of 6310 nM were found for `COc1ccc(CCNC(=O)C(=O)CCCc2ccccc2)cc1OC` in this work. For the same compound, the IC50 [4] was 316 nM.

`O=C(CCc1ccc(Cl)cc1)C(=O)N1CC[C@@H](c2ccccc2)C1` was tested, and the IC50 [1] was > 10000 nM, the IC50 [2] was > 10000 nM and the IC50 [3] was > 10000 nM. The IC50 [4] was > 10000 nM.

In the case of `O=C(CCc1ccccc1)CC(=O)NCc1ccccc1`, the IC50 [1] is reported as > 10000 nM, the IC50 [2] is reported as > 10000 nM and the IC50 [3] is reported as > 10000 nM. The IC50 [4] was > 10000 nM.

An IC50 [1] of 501 nM, an IC50 [2] of 398 nM and an IC50 [3] of 631 nM were found for `O=C(CCCc1ccccc1)C(=O)NCCc1ccccc1` in this work. The IC50 [4] was 100 nM.

An IC50 [1] of 3160 nM, an IC50 [2] of 3160 nM and an IC50 [3] of 1260 nM were found for `COc1ccc(CCC(=O)C(=O)NCCc2ccccc2)cc1` in this work. It also gave an IC50 [4] of 1260 nM.

With `O=C(CCc1ccc(Cl)cc1)C(=O)N1CCC[C@H]1Cc1ccccc1` the IC50 [1] was > 10000 nM, the IC50 [2] was > 10000 nM and the IC50 [3] was > 10000 nM. For the same compound, the IC50 [4] was > 10000 nM.

An IC50 [1] of 631 nM, an IC50 [2] of 251 nM and an IC50 [3] of 200 nM were found for `O=C(CCCc1ccccc1)C(=O)NCCc1ccc(Oc2ccnc(Cl)n2)cc1` in this work. The IC50 [4] was 79.4 nM.

For `CN(C)C(=O)C(=O)CCc1ccc(Cl)cc1`, the IC50 [1] was > 10000 nM, the IC50 [2] was > 10000 nM and the IC50 [3] was > 10000 nM. For the same compound, the IC50 [4] was > 10000 nM.

In the case of `CCN(CCc1ccccc1)C(=O)C(=O)CCc1ccc(Cl)cc1`, the IC50 [1] is reported as > 10000 nM, the IC50 [2] is reported as > 10000 nM and the IC50 [3] is reported as > 10000 nM. The IC50 [4] was > 10000 nM.

An IC50 [1] of 1580 nM, an IC50 [2] of 5010 nM and an IC50 [3] of 2510 nM were found for `COc1ccc(/C=C/C(=O)C(=O)NCCc2ccccc2)cc1` in this work. It also gave an IC50 [4] of 1000 nM.

An IC50 [1] of 1580 nM, an IC50 [2] of 2510 nM and an IC50 [3] of 2510 nM were found for `O=C(/C=C/c1ccc(Cl)cc1)C(=O)NCCc1ccccc1` in this work. It also gave an IC50 [4] of 631 nM.

An IC50 [1] of 1260 nM, an IC50 [2] of 1580 nM and an IC50 [3] of 2510 nM were found for `O=C(CCCc1ccccc1)C(=O)NCCc1ccc(O)cc1` in this work. For the same compound, the IC50 [4] was 158 nM.

`CN(CCc1ccccc1)C(=O)C(=O)CCc1ccc(Cl)cc1` was tested, and the IC50 [1] was > 10000 nM, the IC50 [2] was > 10000 nM and the IC50 [3] was > 10000 nM. For the same compound, the IC50 [4] was > 10000 nM.

For `O=C(CCc1ccc(Cl)cc1)C(=O)N1CCCC[C@H]1c1ccccc1`, the IC50 [1] was > 10000 nM, the IC50 [2] was > 10000 nM and the IC50 [3] was > 10000 nM. For the same compound, the IC50 [4] was > 10000 nM.

An IC50 [1] of 1260 nM, an IC50 [2] of 2000 nM and an IC50 [3] of 2510 nM were found for `O=C(CCc1ccccc1Cl)C(=O)NCCc1ccccc1` in this work. It also gave an IC50 [4] of 1580 nM.

An IC50 [1] of 2510 nM, an IC50 [2] of 3160 nM and an IC50 [3] of 2510 nM were found for `O=C(/C=C/c1cccc(-c2ccccc2)c1)C(=O)NCCc1ccccc1` in this work. It also gave an IC50 [4] of 1000 nM.

In the case of `O=C(CCc1ccccc1)C(=O)NCCc1ccccc1`, the IC50 [1] is reported as > 10000 nM, the IC50 [2] is reported as > 10000 nM and the IC50 [3] is reported as 3160 nM. The IC50 [4] was 1000 nM.

An IC50 [1] of 7940 nM, an IC50 [2] of 1580 nM and an IC50 [3] of 10000 nM were found for `O=C(/C=C/c1ccccc1)C(=O)NCCc1ccccc1` in this work. For the same compound, the IC50 [4] was 6310 nM.

In the case of `O=C(CCc1ccccc1)[C@H](F)C(=O)NCc1ccccc1`, the IC50 [1] is reported as > 10000 nM, the IC50 [2] is reported as > 10000 nM and the IC50 [3] is reported as > 10000 nM. For the same compound, the IC50 [4] was > 10000 nM.

An IC50 [1] of 794 nM, an IC50 [2] of 200 nM and an IC50 [3] of 1000 nM were found for `O=C(CCCc1ccccc1)C(=O)NCCc1cccc(Cl)c1` in this work. For the same compound, the IC50 [4] was 50.1 nM.

An IC50 [1] of 5010 nM, an IC50 [2] of 2000 nM and an IC50 [3] of 1580 nM were found for `Cc1ccc(CCC(=O)C(=O)NCCc2ccccc2)cc1` in this work. For the same compound, the IC50 [4] was 2510 nM.
